According to PubChem BioAssay AID561 (The Scripps Research Institute Molecular Screening Center, 2006):
The whole screen tested about 65,000 compounds, of which about 280 (0.43%) were called active. Only a selection was taken, and actives are over-represented in it overall. Unmarked numbers belong to inactive results.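 The calls were made as follows: active = inhibition above the mean of all tested compounds plus 3 SD (cut at about 52% in these data); inactive = the rest.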

target: Nuclear receptor ROR-alpha (Homo sapiens) (UniProt P35398); assay: suppression of basal RORA-driven reporter transcription – cell-based, luminescence, primary screen (AID 561); details: CHO-K1 Gal4-RORA LBD luciferase reporter, at 10 µM, hits give high values
Summary of the method: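 Test system: CHO-K1 cells with Gal4-hRORA LBD fusion and pG5-luc reporter / Compound: single concentration per compound, 10 µM final / Schedule: 20 h compound treatment, 37 °C / Signal: luminescence from basal luciferase reporter expression / Read-out: % inhibition / Control set: mock-transfected cells as 100%, +RORA DMSO cells as 0% / Replicates: tested once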

Chain of Nuclear receptor ROR-alpha (Homo sapiens) (P35398 whole entry, looked up, the tested form may be a part): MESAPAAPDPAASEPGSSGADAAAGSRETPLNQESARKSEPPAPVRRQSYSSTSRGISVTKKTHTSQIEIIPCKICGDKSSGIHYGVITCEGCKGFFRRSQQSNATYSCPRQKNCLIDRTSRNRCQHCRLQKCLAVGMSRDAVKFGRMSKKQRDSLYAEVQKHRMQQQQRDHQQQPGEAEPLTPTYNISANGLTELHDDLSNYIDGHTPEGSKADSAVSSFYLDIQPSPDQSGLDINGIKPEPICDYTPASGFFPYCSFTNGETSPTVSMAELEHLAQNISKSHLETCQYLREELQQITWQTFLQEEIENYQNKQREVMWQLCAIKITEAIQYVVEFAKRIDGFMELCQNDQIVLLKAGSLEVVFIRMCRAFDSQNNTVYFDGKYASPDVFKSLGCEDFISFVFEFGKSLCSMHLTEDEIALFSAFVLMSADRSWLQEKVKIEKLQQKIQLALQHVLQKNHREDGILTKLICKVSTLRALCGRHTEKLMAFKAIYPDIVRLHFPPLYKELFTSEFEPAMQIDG

SMILES	inhibition
CCCN(CCC)CCNC(=O)c1cc2c(C)nc3ccccc3c2o1	-1.5%
CC(C)OCCCNc1ncnc2c1[nH]c1ccc(F)cc12	75.5% (active)
CCN1C(=O)/C(=C2\SC(N3CCCCC3)=NC2=O)c2ccccc21	-84.9%
CCNC(=O)CCc1nc(-c2ccc(C(C)(C)C)cc2)no1	88.3% (active)
CNC(=O)CN1C(=O)c2ccccc2S1(=O)=O	-15%
CSc1ccc(NC(=O)N2CC(C)OC(C)C2)cc1 (stereo not given)	9.2%
CCC1(C)Cc2c(sc3nc4n(c(=O)c23)CCCS4)CO1 (stereo not given)	-15.7%
COC(=O)Cc1cc(=O)n(-c2nc3ccccc3s2)[nH]1	10.2%
CC(=O)c1cnc(Nc2nc(C)c3cc(C)ccc3n2)nc1C	26.5%
C=C(C)CSc1nc(N)c2c3c(sc2n1)CCC3	-56.2%
Cc1cccc(NC(=O)CSc2nc3c(c(=O)[nH]2)CCC3)c1C	0.6%
Cc1cc2nc(-c3ccc(NC(=O)c4cccnc4)cc3)oc2cc1C	-71.6%
CN(c1ccc(C(=O)NCCC2=CCCCC2)cc1)S(C)(=O)=O	-63%
Cn1c(=NC(=O)c2ccco2)sc2cccc(F)c21	-61.5%
O=C(Nc1c(C(=O)N2CCCCC2)cnn1-c1ccccc1)c1ccco1	-6.7%
Cc1ccc(NC(=O)c2nc[nH]c2C(=O)N2CCCCC2)c(C(=O)c2ccccc2)c1	24.7%
CC(=O)Oc1ccc(C(=O)Nc2nccs2)cc1	-61%
Cc1ccc(CCNC(=O)C2CCN(S(=O)(=O)N3CCCC3)CC2)cc1	2.2%

SMILES	inhibition
CN(C)/C=C/c1c(C#N)c(=O)ncn1Cc1ccccc1	15.5%
OCCCNC(c1ccccc1)c1ccc(O)cc1 (stereo not given)	24.8%
O=C(C1CCN(c2nnc(-n3cccc3)s2)CC1)N1CCc2ccccc2C1	8.1%
COc1cc(-n2c(C)nc3cc(C(=O)NCc4ccco4)ccc32)cc(OC)c1OC	-5.4%
COCCCNC(=O)C1CC(=O)N(c2ccc(C)cc2)C1 (stereo not given)	-6.1%
Cc1ccnc(N2CCCC(C(=O)Nc3cc(F)ccc3C)C2)n1 (stereo not given)	5.7%
O=C(O)C1OC(C(=O)O)C2C1C(F)(F)C2(F)F (stereo not given)	1.7%
O=c1c2cc3c(=O)n(CC4CCCO4)c(=O)c3cc2c(=O)n1CC1CCCO1 (stereo not given)	5.9%
COCn1c(COc2ccccc2)nc2ccccc21	-53.4%
CCOc1ccccc1N(CC(=O)NC1CCCCC1)C(=O)CCCC(=O)Nc1ccccn1	-9%
CCOc1cc(C(=S)N2CCOCC2)ccc1O	8.5%
c1ccc2c(c1)OCC(CNc1ncnc3nc[nH]c13)O2 (stereo not given)	-20.2%
O=C(Nc1ccon1)c1cccc(Cl)c1	2.2%
CCSc1nc(C)nc2c1oc1ccccc12	-1%
N#CC(=C1SC=CS1)c1nc(-c2ccccc2)cs1	-59.7%
Cc1nc2ccc(S(=O)(=O)NCC(=O)NCCN3CCCCC3C)cc2s1 (stereo not given)	6.1%
CCCCc1nc2ccccc2c(NC(=O)CN2CCN(C)CC2)c1CCC	-1.9%
